Common to all, as to type: cell-based
Series [1] concerns Raji. The series can be described thus: Inhibition of 12-O-tetradecanoylphorbol-13-acetate induced EBV-early antigen activation in human Raji cells assessed as EA induction at 500 molar ratio by immunofluorescence assay relative to TPA. The following applies: human gammaherpesvirus 4. The arrangement: scale not given: the % may be the effect or the level left. Put shortly: (§1)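 Cells at 1 × 10⁶/mL were incubated 48 h at 37 °C with n-butyric acid (4 mM) and TPA (32 pmol, 20 ng/mL) in DMSO, plus compound in DMSO dosed as mol ratio to TPA. EA-positive cells in smears were detected by indirect immunofluorescence with high-titer EBV-EA-positive nasopharyngeal carcinoma patient sera. At least 500 cells were counted, experiments were run twice, and values are expressed relative to TPA alone (100%).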

Series [2] concerns Raji. The series can be described thus: Inhibition of 12-O-tetradecanoylphorbol-13-acetate induced EBV-early antigen activation in human Raji cells assessed as EA induction at 100 molar ratio by immunofluorescence assay relative to TPA. As to conditions: human gammaherpesvirus 4. More on the design: scale not given: the % may be the effect or the level left. The procedure, abridged:
as §1

Series [3] deals with Raji. The series can be described thus: Inhibition of 12-O-tetradecanoylphorbol-13-acetate induced EBV-early antigen activation in human Raji cells assessed as EA induction at 1000 molar ratio by immunofluorescence assay relative to TPA. More on the design: scale not given: the % may be the effect or the level left. As to conditions: human gammaherpesvirus 4. Put shortly: as §1

For series [4], the system named is Raji. Description: Inhibition of 12-O-tetradecanoylphorbol-13-acetate induced EBV-early antigen activation in human Raji cells assessed as EA induction at 10 molar ratio by immunofluorescence assay relative to TPA. More on the design: scale not given: the % may be the effect or the level left. As to conditions: human gammaherpesvirus 4. Put shortly: as §1
The nature of series [5]: Cytotoxicity against human Raji cells assessed as cell viability at 1000 molar ratio. As to conditions: read-out: Activity.

As to `C=C(CC[C@@H](C)[C@H]1CC[C@@]2(C)C3=C(CC[C@]12C)[C@@]1(C)CC[C@H](O)[C@@H](C)[C@@H]1CC3)C(C)C` [OBTUSIFOLIOL], the Activity in the series on Raji [1] is 30.2%; in the series with Raji [2], 77.4%; in the series with Raji [3], 0%; in the series on Raji [4], 95.8%. Further, in series [5], the viability at 1000 molar ratio was determined as 70%.
For `C=C(CC[C@@H](C)[C@H]1CC[C@@]2(C)C3=C(C(=O)C[C@]12C)[C@@]1(C)CC[C@H](O)[C@@H](C)[C@@H]1CC3)C(C)C`, in that order: 23.6%, 72.4%, 0%, 92.8% and 70%.
With `C=C(CC[C@@H](C)[C@H]1CC[C@@]2(C)C3=C(C(=O)C[C@]12C)[C@@]1(C)CC[C@H](O)[C@@H](C)[C@@H]1CC3=O)C(C)C`, the Activity in the series with Raji [1] worked out at 22.5%; in the series with Raji [2], 70.4%; in the series with Raji [3], 0%; in the series with Raji [4], 91.9%. The viability at 1000 molar ratio in series [5] worked out at 70%.
For `CC1(C)CC[C@]2(C(=O)O)CC[C@]3(C)C(=CC[C@@H]4[C@@]5(C)CC[C@H](O)C(C)(C)[C@@H]5CC[C@]43C)[C@@H]2C1` [OLEANOLIC_ACID], in that order: 22.4%, 72.5%, 12.7%, 93.7% and 70%.
Turning to `C=C(CC[C@@H](C)[C@H]1CC[C@@]2(C)C3=CC[C@H]4[C@H](C)[C@@H](O)CC[C@]4(C)C3=CC[C@]12C)C(C)C`, the Activity was determined as 27.3% with Raji [1], 74.9% in the series with Raji [2], 0% in the series with Raji [3] and 92.4% with Raji [4]. Besides, the viability at 1000 molar ratio in series [5] came out at 70%.

(Values after ChEMBL document CHEMBL1155661, “Bioactive steroids from the whole herb of Euphorbia chamaesyce” (J Nat Prod, 2000).)
